# Reference: ChEMBL document CHEMBL1127790, “Photodynamic antitumor agents: beta-methoxyethyl groups give access to functionalized porphycenes and enhance cellular uptake and activity” (J Med Chem, 1994)
# Legend:
# Mus musculus [1] = species: Mus musculus; assay: (§1) Tested for Photodynamic activity of Sensitizers, lethal dose concentration in incubation media as obtained by probit analysis of SSK3 fibrosarcoma cells; format: ADME, cell-based; settings: in vivo, read-out: LD50 (the source's name)
# Method in brief: (§2)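 SSK2 murine fibrosarcoma cells (C3H origin), 3 × 10^5 cells/dish after 18 h attachment, incubated 4 h at 37 °C/5% CO2 with sensitizer in DPPC liposomes (DPPC/sensitizer 100:1) diluted in MEM. Cells washed, irradiated in PBS with laser light at 20 mW/cm2 for 250 s (5 J/cm2), then kept 18 h in MEM/10% FCS. Viability by trypan blue exclusion, as percent of MEM-only controls, ≥5 dishes per point. LD50 in incubation medium by probit analysis.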
# Mus musculus [2] = species: Mus musculus; assay: Tested for Photodynamic activity of Sensitizers for cultivated SSK2 cells; format: ADME, cell-based; settings: read-out: LD50 (the source's name); method in brief: as §2
# Mus musculus [3] = species: Mus musculus; assay: Cellular uptake kinetics of Porphycenes saturation cell level (cs) in SSK2 murine fibrosarcoma cells; format: ADME
# Method in brief: (§3)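 Murine fibrosarcoma cells (SSK2, C3H mouse-derived; MEM/5% FCS, 37 °C, 5% CO2), 2.5 × 10^5 plated and grown 18 h. Then 2 µM porphycene in DOPC liposomes diluted in MEM, incubated at 37 °C for varying times. Cells washed, trypsinized, counted, pelleted. Extraction with methanol then acetonitrile containing diphenylanthracene internal standard. Fluorescence read at ex 370 nm against calibration plots. Saturation level from monoexponential fit.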
# Mus musculus [4] = species: Mus musculus; assay: Cellular uptake kinetics of Porphycenes saturation cell level (cs)in SSK2 murine fibrosarcoma cells; format: ADME; method in brief: as §3
# Mus musculus [5] = species: Mus musculus; assay: Tested for phototoxic activity of compound on SSK2 cultivated murine fibrosarcoma cells; format: ADME, cell-based; settings: light or radiation study, read-out: LD50 (the source's name); method in brief: as §2
# Mus musculus [6] = species: Mus musculus; assay: Tested for phototoxic activity of compound on SSK3 cultivated murine fibrosarcoma cells; format: ADME, cell-based; settings: light or radiation study, read-out: LD50 (the source's name)
# [7] = Cellular uptake kinetics of Porphycenes saturation cell level (cs); format: ADME; method in brief: as §3
# [8] = as §1; format: ADME; settings: Mus musculus, light or radiation study; read-out: LD50 (the source's name); method in brief: as §2
# Mus musculus [9] = species: Mus musculus; assay: Cellular uptake kinetics of Porphycenes saturation cell level (cs) in SSK3 murine fibrosarcoma cells; format: ADME; method in brief: as §3
smiles,measurement,setting,value
C=CC1=C(C)c2cc3[nH]c(cc4nc(cc5[nH]c(cc1n2)c(C)c5CCC(=O)O)C(CCC(=O)O)=C4C)c(C)c3C=C [PROTOPORPHYRIN DISODIUM],CC50,Mus musculus [1],1900 nM
same,CC50,Mus musculus [2],19000 nM
CCCC1=Cc2nc1ccc1[nH]c(cc1CCC)c1nc(ccc3[nH]c2cc3CCC)C(CCC)=C1,Cell saturation,Mus musculus [3],1.5 pM (10e5*cells)-1
COCCC1=Cc2nc1ccc1[nH]c(cc1CCOC)c1nc(ccc3[nH]c2cc3CCOC)C(CCOC)=C1,Cell saturation,Mus musculus [4],9.3 pM (10e5·cells)-1
same,CC50,Mus musculus [5],8.5 nM
COCCC1=Cc2nc1ccc1[nH]c(cc1CCOC)c1nc(ccc3[nH]c2cc3CCOC)C(CCO)=C1,CC50,Mus musculus [6],9.1 nM
same,Cell saturation,[7],9.3 pM (10e5*cells)-1
same,CC50,Mus musculus [5],90 nM
COCCC1=Cc2nc1ccc1[nH]c(c3nc(ccc4[nH]c2cc4CCOC)C(CCOC)=C3)c2c(C(=O)OC)c(C(=O)O)ccc12,Cell saturation,[7],7.3 pM (10e5*cells)-1
same,CC50,[8],13 nM
same,CC50,Mus musculus [2],130 nM
CCCC1=Cc2nc1ccc1[nH]c(cc1CCC)c1nc(c(OC(C)=O)cc3[nH]c2cc3CCC)C(CCC)=C1,Cell saturation,Mus musculus [3],1.2 pM (10e5*cells)-1
same,CC50,Mus musculus [5],110 nM
CCCC1=Cc2nc1ccc1[nH]c(cc1CCOC)c1nc(ccc3[nH]c2cc3CCC)C(CCOC)=C1,Cell saturation,Mus musculus [9],14 pM (10e5*cells)-1
CCCC1=Cc2nc1ccc1[nH]c(cc1CCO)c1nc(ccc3[nH]c2cc3CCC)C(CCO)=C1,Cell saturation,Mus musculus [9],26 pM (10e5*cells)-1
